Source: ChEMBL document CHEMBL1123120, “Synthesis and structure-activity relationships of a new series of antiarrhythmic agents: 4,4-disubstituted hexahydro-3H-pyrido[1,2-c]pyrimidin-3-ones and related compounds” (J Med Chem, 1985)

Key:
Canis familiaris [1] = experiment: Antiarrhythmic activity in Beagle dogs following i.v. administration; minimum effective dose to suppress ventricular ectopic rate >/=25% for a minimum duration of 10 min.; type: functional, Canis lupus familiaris, Heart; settings: for minimal effective dose: Canis lupus familiaris, Heart, iv, 10 min, read-out: MED
Method in brief: (§1)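 Beagles of either sex, pentobarbital 30 mg/kg i.v., had two-stage LAD coronary ligation; tested conscious about 24 h later if ectopic rate ≥130 beats/min, ectopic ≥75% of total rate, and controls within 10%. HCl salts given i.v. to at least two dogs: 5 mg/kg repeated every 15 min to 20 mg/kg max; if active, 1 mg/kg every 5 min to 6 mg/kg. Active means ectopic rate reduced ≥25% for ≥10 min.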

[2] = target: Muscarinic acetylcholine receptor (Rattus norvegicus) (UniProt P08482+P08483+P08485+P08911+P10980); experiment: Muscarinic acetylcholine receptor binding affinity in rat brain homogenate by [3H]quinuclidinylbenzilate displacement compared to disopyramide.; type: tissue-based
Method in brief: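 Whole male CD rat brain without cerebellum was homogenized and spun at 1000g. The supernatant was incubated with 0.15 nM [3H]QNB, with or without compound, 25 °C, 1 h. Three to six concentrations were run in triplicate, and IC50 came from log-probit analysis. Values are expressed as the ratio IC50(test)/IC50(disopyramide).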

Canis familiaris [3] = experiment: Hemodynamic effect of 1 mg/kg of compound was assessed in Beagle dogs by decrease in mean arterial pressure; max dose administered was 10 mg/kg; type: functional, Canis lupus familiaris, Artery
Method in brief: (§2)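 Dogs of either sex were anesthetized with pentobarbital 30 mg/kg i.v. plus 5 mg/kg, then stabilized 30 min. Compound was given via right femoral vein. Where mean antiarrhythmic dose exceeded 5 mg/kg: 5 mg/kg over 5 min every 15 min until MAP fell 50% or 50 mg/kg cumulative. Otherwise: 1 mg/kg/min every 5 min up to 10 mg/kg. MAP was electronically averaged, with baseline the mean of four 5-min readings.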

Canis familiaris [4] = species on record: Canis familiaris; experiment: The mean effective dose to suppress ventricular ectopic rate >=25% for a minimum duration of 10 minutes was reported.; type: functional; settings: Canis lupus familiaris, Cardiac ventricle, read-out: MED; method in brief: as §1
Canis familiaris [5] = experiment: Hemodynamic effect of 5 mg/kg of compound was assessed in Beagle dogs by decrease in mean arterial pressure; max dose administered was 29 mg/kg; type: functional, Canis lupus familiaris, Artery; method in brief: as §2
Canis familiaris [6] = experiment: Decrease in myocardial contractility was determined by monitoring the maximum rate of rise of ventricular pressure in 10 Beagle dogs at a dose of 10 mg/kg; type: functional, Canis lupus familiaris, Cardiac ventricle
Cavia porcellus = species on record: Cavia porcellus; experiment: Antimuscarinic activity in guinea pig ileum; type: functional; settings: read-out: pA2 (converted)
Method in brief: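 Guinea pig ileum was held in modified Tyrode's gassed with 95% O2/5% CO2, pH 7.4, under 0.5 g tension and equilibrated 30 min. A cumulative acetylcholine curve was run, the tissue rinsed 10 min, and the curve repeated with antagonist at four concentrations at quarter-log steps. pA2 by Van Rossum; if noncompetitive, −log of the concentration cutting maximal response 50%. At least four experiments were run.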

Canis familiaris [7] = experiment: Hemodynamic effect of 5 mg/kg of compound was assessed in Beagle dogs by decrease in mean arterial pressure; max dose administered was 50 mg/kg; type: functional, Canis lupus familiaris, Artery; method in brief: as §2
Canis familiaris [8] = experiment: Hemodynamic effect of 5 mg/kg of compound was assessed in Beagle dogs by decrease in mean arterial pressure; max dose administered was 35 mg/kg; type: functional, Canis lupus familiaris, Artery; method in brief: as §2

Question: Which minimal effective dose (Canis familiaris [1]) does the source give for CCC1NC(=O)C(CCN(C(C)C)C(C)C)(c2ccccc2)C2CCCCN12 (centres undefined) here?
Answer: Its minimal effective dose is 6 mg/kg.

Question: What about the Muscarinic receptor affinity [2] of the same compound?
Answer: Its Muscarinic receptor affinity is 0.0909.

Question: How did the minimal effective dose (Canis familiaris [1]) turn out when CCC1=NC(=O)C(CCN(C(C)C)C(C)C)(c2ccccc2)C2CCCCN12 (centres undefined) was run?
Answer: The minimal effective dose was 12.5 mg/kg.

Question: What about the Muscarinic receptor affinity [2] of the same compound?
Answer: Its Muscarinic receptor affinity is 0.0625.

Question: With CC(C)N(CC[C@]1(c2ccccc2)C(=O)N(C)CN2CCCC[C@@H]21)C(C)C as the compound, how does the minimal effective dose (Canis familiaris [1]) read?
Answer: The minimal effective dose was 7.5 mg/kg.

Question: Which results are given for CC(C)N(CCC1(c2ccc(-c3ccccc3)cc2)C(=O)N=CN2CCCCC21)C(C)C (centres undefined)?
Answer: Decrease in MAP (Canis familiaris [3]): 27%; minimal effective dose (Canis familiaris [1]): 2.5 mg/kg; minimal effective dose (Canis familiaris [4]): 2.5 mg/kg; Muscarinic receptor affinity [2]: 0.02

Question: How did the “Decrease in MAP” value (Canis familiaris [5]) turn out when CC(C)N(CCC(C(N)=O)(c1ccccc1)c1ccccn1)C(C)C (centres undefined) [DISOPYRAMIDE] was run?
Answer: The value was 57%.

Question: What about the Decrease (Canis familiaris [6]) of the same compound?
Answer: The Decrease was 56%.

Question: What about the Kb (Cavia porcellus) of the same compound?
Answer: Its Kb is 0.891 µM.

Question: What about the minimal effective dose (Canis familiaris [1]) of the same compound?
Answer: Its minimal effective dose is 10 mg/kg.

Question: What about the minimal effective dose (Canis familiaris [4]) of the same compound?
Answer: Its minimal effective dose is 10 mg/kg.

Question: What about the Muscarinic receptor affinity [2] of the same compound?
Answer: The Muscarinic receptor affinity was 1.

Question: What does the source list for CC(C)N(CCC1(c2ccc(-c3ccccc3)cc2)C(=O)NCN2CCCCC21)C(C)C (centres undefined)?
Answer: minimal effective dose (Canis familiaris [1]): 5 mg/kg; Muscarinic receptor affinity [2]: 0.0625

Question: Which minimal effective dose (Canis familiaris [1]) does the source give for CC(C)N(CCC1(c2ccccc2Cl)C(=O)NCN2CCCCC21)C(C)C (centres undefined) here?
Answer: The minimal effective dose was 7.5 mg/kg.

Question: What about the Muscarinic receptor affinity [2] of the same compound?
Answer: The Muscarinic receptor affinity was < 0.01.

Question: With CC(C)N(CCC1(c2ccccc2)C(=O)N=C(c2ccccc2)N2CCCCC21)C(C)C (centres undefined) as the compound, how does the minimal effective dose (Canis familiaris [1]) read?
Answer: Its minimal effective dose is 1 mg/kg.

Question: What about the Muscarinic receptor affinity [2] of the same compound?
Answer: The Muscarinic receptor affinity was 0.25.

Question: Which results are given for CC(C)N(CCC1(c2ccccc2)C(=O)NC(c2ccccc2)N2CCCCC21)C(C)C (centres undefined)?
Answer: minimal effective dose (Canis familiaris [1]): 4 mg/kg; Muscarinic receptor affinity [2]: 0.0434

Question: With CC(C)N(CCC1(c2ccccc2)C(=O)N=CN2CCCCC21)C(C)C (centres undefined) as the compound, how does the MED (Canis familiaris [1]) read?
Answer: Its MED is 10 mg/kg.

Question: What about the minimal effective dose (Canis familiaris [1]) of the same compound?
Answer: The minimal effective dose was 20 mg/kg.

Question: With CC(C)N(CCC1(c2ccccc2Cl)C(=O)N=CN2CCCCC21)C(C)C (centres undefined) as the compound, how does the minimal effective dose (Canis familiaris [1]) read?
Answer: Its minimal effective dose is 15 mg/kg.

Question: What about the Muscarinic receptor affinity [2] of the same compound?
Answer: Its Muscarinic receptor affinity is 0.0125.

Question: What does the source list for CC(C)N(CCC1(c2ccccc2)C(=O)NC(C)N2CCCCC21)C(C)C (centres undefined)?
Answer: Decrease (Canis familiaris [6]): 21%; Decrease in MAP (Canis familiaris [3]): 4%; Kb (Cavia porcellus): 60.3 µM; minimal effective dose (Canis familiaris [1]): 2.5 mg/kg; minimal effective dose (Canis familiaris [4]): 2.5 mg/kg; Muscarinic receptor affinity [2]: < 0.05

Question: Which “Decrease in MAP” value (Canis familiaris [7]) does the source give for CC1=NC(=O)C(CCN(C(C)C)C(C)C)(c2ccccc2)C2CCCCN12 (centres undefined) [ACTISOMIDE] here?
Answer: The value was 3%.

Question: And the Decrease (Canis familiaris [6])?
Answer: The Decrease was 14%.

Question: And the Kb (Cavia porcellus)?
Answer: Its Kb is 13.2 µM.

Question: What about the MED (Canis familiaris [1]) of the same compound?
Answer: Its MED is 10 mg/kg.

Question: And the minimal effective dose (Canis familiaris [1])?
Answer: The minimal effective dose was 9 mg/kg.

Question: What about the minimal effective dose (Canis familiaris [4]) of the same compound?
Answer: The minimal effective dose was 9.1 mg/kg.

Question: How did the minimal effective dose (Canis familiaris [1]) turn out when CC(C)N(CC[C@]1(c2ccccc2)C(=O)N[C@@H](C)N2CCCC[C@@H]21)C(C)C was run?
Answer: Its minimal effective dose is 10 mg/kg.

Question: And the Muscarinic receptor affinity [2]?
Answer: Its Muscarinic receptor affinity is 0.0434.

Question: For CC(C)N(CCC1(c2ccccc2)C(=O)NCN2CCCCC21)C(C)C (centres undefined), which “Decrease in MAP” value (Canis familiaris [8]) is on record?
Answer: The value was 54%.

Question: What about the minimal effective dose (Canis familiaris [4]) of the same compound?
Answer: Its minimal effective dose is 6 mg/kg.

Question: And the Muscarinic receptor affinity [2]?
Answer: Its Muscarinic receptor affinity is 0.0769.
